Measured values as given in ChEMBL document CHEMBL3414428, “Bond-based bilinear indices for computational discovery of novel trypanosomicidal drug-like compounds through virtual screening” (Eur J Med Chem, 2015).

What was measured:
Trypanosoma cruzi = assay: Trypanosomicidal activity against epimastigote stage of Trypanosoma cruzi CL-B5 after 72 hrs by beta-galactosidase reporter gene assay; type: functional, organism-based; settings: CL-B5, 72 h
Summary of the method: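 Epimastigotes from cultures not yet in stationary phase, seeded at 2 x 10^5/mL with drugs at 28 °C for 72 h. CPRG then added (200 µM final) for 6 h at 37 °C and absorbance read at 595 nm. Each concentration tested in triplicate, two independent experiments; IC50 and AE% calculated.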

J774 = assay: Cytotoxicity against mouse J774 cells assessed as cell viability after 48 hrs by resazurin assay; type: cell-based; settings: J774, 48 h
Summary of the method: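 J774 macrophages grown in RPMI 1640 with 10% heat-inactivated FBS, penicillin and streptomycin at 37 °C, 5% CO2, and harvested pre-confluence with trypsin. Seeded at 5x10^4 cells/well and left to attach 24 h. Exposed to a range of drug concentrations for 48 h. Resazurin solution (2 mM stock, in PBS pH 7) added for 3 h. Absorbance read at 490 and 595 nm with background subtracted. Triplicates; %C and IC50 calculated.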

[1] = Selectivity ratio of IC50 for mouse J774 cells to IC50 for epimastigote stage of Trypanosoma cruzi CL-B5; type: ADME, cell-based; settings: J774 cells versus Trypanosoma cruzi CL-B5 epimastigotes, read-out: Ratio IC50

SMILES | IC50 (Trypanosoma cruzi) | IC50 (J774) | selectivity ratio [1]
COc1ccc(OC)c(CO)c1 | > 256 µM | > 256 µM | 
COc1ccc(OC)c(C(=O)O)c1 | > 256 µM | > 256 µM | 
C=Cc1cc(OC)ccc1OC | > 256 µM | > 256 µM | 
COC(=O)c1cc(O)ccc1O [METHYL 2,5-DIHYDROXYBENZOATE] | 98 µM | > 256 µM | 2.6
O=C(O)c1cc(O)ccc1O [GENTISIC ACID] | > 256 µM | > 256 µM | 
Oc1ccc(O)cc1 [HYDROQUINONE] | 19.5 µM | 123 µM | 6.3
COc1ccc(OC)c(CCc2ccccc2)c1 | 46.5 µM | > 256 µM | 5.5
Oc1ccc(CCc2ccccc2)cc1 | 123 µM | 407 µM | 3.3
COC(=O)c1cc(O)cc(O)c1 [METHYL 3,5-DIHYDROXYBENZOATE] | > 256 µM | > 256 µM | 
Oc1ccc(CCc2cccc(O)c2)cc1 [LUNULARIN] | 152 µM | > 512 µM | 3.4
